We go through 4 compounds from ChEMBL document CHEMBL3044785, “Isolation and identification of antifungal and antialgal alkaloids from Haplophyllum sieversii” (J Agric Food Chem, 2005).

The test system of assay [1] is Selenastrum capricornutum. The assay can be described thus: Antialgal activity against Selenastrum capricornutum assessed as lowest observed effect concentration measured for 4 days. The assay is classed as functional. In a few lines: (§1)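 Cyanobacteria (O. perornata, O. agardhii, Pseudanabaena LW397) and the green alga S. capricornutum were each maintained in continuous steady-state culture. Compound in dichloromethane was dried in quartz 96-well plates, then 200 µL culture was added. Final concentrations were 0.1, 1.0, 10.0 and 100.0 µM, in triplicate, and experiments were repeated. Plates were held at 29 °C under continuous light, and A650 was read every 24 h for 4 days. LOEC, LCIC and 96-h IC50 were taken from mean absorbance graphs.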

Assay [2] concerns Planktothrix agardhii. The assay can be described thus: Antialgal activity against Planktothrix agardhii assessed as lowest observed effect concentration measured for 4 days. Format: functional. The gist of the method: as §1
The subject of assay [3] is Selenastrum capricornutum. The assay can be described thus: Antialgal activity against Selenastrum capricornutum assessed as lowest complete inhibition concentration measured for 4 days. The assay is classed as functional. The gist of the method:
as §1

Assay [4] relates to Phomopsis obscurans. The assay can be described thus: Antifungal activity against Phomopsis obscurans assessed as growth inhibition at 50 uM measured at 120 hr by 96-well microtiter assay. The conditions noted are these: Paraphomopsis obscurans.
Another assay concerns Colletotrichum acutatum. Description: Antifungal activity against Colletotrichum acutatum assessed as growth inhibition at 50 to 150 uM measured up to 72 hr by 96-well microtiter assay. Format: functional, organism-based. In a few lines: (§2)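 Filamentous-fungus broth microdilution in 96 wells, adapted from NCCLS M27A, with benomyl, azoxystrobin and captan as standards. Conidia came from 7–10-day PDA cultures, were filtered and set to 1.0 × 10^6 conidia/mL by A625 standard curve. Compounds were tested at 50.0, 100.0 and 150.0 µM. Growth was read as A620 at 0, 24, 48 and 72 h, plus 120 h for Phomopsis species. Percent inhibition was pooled from two experiments.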

The subject of assay [5] is Planktothrix perornata. Description: Antialgal activity against Oscillatoria perornata assessed as lowest complete inhibition concentration measured for 4 daysos. The assay is classed as functional. In a few lines: as §1
The test system of assay [6] is Pseudanabaena sp. Description: Antialgal activity against Pseudanabaena sp. LW397 assessed as lowest observed effect concentration measured for 4 days. The assay is classed as functional. In a few lines:
as §1

Another assay has as its system Fusarium oxysporum. Description: Antifungal activity against Fusarium oxysporum assessed as growth inhibition at 50 to 150 uM measured up to 72 hr by 96-well microtiter assay. The assay is classed as functional, organism-based. The gist of the method: as §2
Assay [7] relates to Planktothrix agardhii. Description: Antialgal activity against Planktothrix agardhii assessed as lowest complete inhibition concentration measured for 4 days. The assay is classed as functional. The gist of the method: as §1
Assay [8] concerns Phomopsis obscurans. Description: Antifungal activity against Phomopsis obscurans assessed as growth inhibition at 50 uM measured at 120 hr by 96-well microtiter assay. The conditions noted are these: Paraphomopsis obscurans. The assay is classed as functional. The gist of the method: as §2
Another assay concerns Colletotrichum fragariae. Description: Antifungal activity against Colletotrichum fragariae assessed as growth inhibition at 50 to 150 uM measured up to 72 hr by 96-well microtiter assay. Format: functional, organism-based. The gist of the method:
as §2

Assay [9] concerns Pseudanabaena sp. The assay can be described thus: Antialgal activity against Pseudanabaena sp. LW397 assessed as lowest complete inhibition concentration measured for 4 days. The assay is classed as functional. The gist of the method:
as §1

Assay [10] relates to Planktothrix perornata. The assay can be described thus: Antialgal activity against Oscillatoria perornata assessed as lowest observed effect concentration measured for 4 days. Format: functional. In a few lines:
as §1

For assay [11], the system named is Colletotrichum gloeosporioides. Description: Antifungal activity against Colletotrichum gloeosporioides assessed as growth inhibition at 50 to 150 uM measured up to 72 hr by 96-well microtiter assay. The assay is classed as functional, organism-based. The gist of the method: as §2
For another assay, the system named is Diaporthe ampelina. The assay can be described thus: Antifungal activity against Diaporthe ampelina assessed as growth inhibition at 50 to 150 uM measured up to 120 hr by 96-well microtiter assay. The assay is classed as functional, organism-based. In a few lines: as §2
Assay [12] relates to Phomopsis obscurans. The assay can be described thus: Antifungal activity against Phomopsis obscurans assessed as growth inhibition at 50 to 150 uM measured up to 120 hr by 96-well microtiter assay. Format: functional, organism-based. The conditions noted are these: Paraphomopsis obscurans. The gist of the method:
as §2

Assay [13] deals with Selenastrum capricornutum. Description: Antialgal activity against Selenastrum capricornutum assessed as inhibition measured for 96 hr. The assay is classed as functional, organism-based. The gist of the method: as §1
Assay [14] has as its system Planktothrix perornata. The assay can be described thus: Antialgal activity against Oscillatoria perornata assessed as inhibition measured for 96 hr. The assay is classed as functional, organism-based. In a few lines: as §1
For another assay, the system named is Botrytis cinerea. Description: Antifungal activity against Botryotinia fuckeliana assessed as growth inhibition at 50 to 150 uM measured up to 72 hr by 96-well microtiter assay. The assay is classed as functional, organism-based. In a few lines: as §2
The test system of assay [15] is Pseudanabaena sp. The assay can be described thus: Antialgal activity against Pseudanabaena sp. LW397 assessed as inhibition measured for 96 hr. The assay is classed as functional, organism-based. The conditions noted are these: LW397, 96 h. The gist of the method: as §1
The test system of assay [16] is Colletotrichum gloeosporioides. The assay can be described thus: Antifungal activity against Colletotrichum gloeosporioides assessed as growth inhibition at 150 µM measured at 72 hr by 96-well microtiter assay.
Assay [17] concerns Colletotrichum gloeosporioides. Description: Antifungal activity against Colletotrichum gloeosporioides assessed as growth inhibition at 150 µM measured at 48 hr by 96-well microtiter assay.

Each structure is given as a SMILES string. Active and inactive are the calls of the source. The rule behind the calls is not given here.

As usually defined, the inhibition is the drop in the measured response relative to a control, in per cent. For `COc1ccc([C@H]2OC[C@H]3[C@@H]2CO[C@@H]3c2ccc(OC)c(OC)c2)cc1OC` [(+)-EUDESMIN], the Activity was 100 µM in assay [1]; above 100 µM with Planktothrix agardhii [2]; above 100 µM in [3]; above 100 µM with Planktothrix perornata [5]; 100 µM in the assay on Pseudanabaena sp. [6]; above 100 µM in the assay with Planktothrix agardhii [7]. Besides, the values for the Activity in the assay on Pseudanabaena sp. [9] and with Planktothrix perornata [10] were 100 µM and 10 µM, respectively. Also, the inhibition at 50 µM in the assay on Phomopsis obscurans [4] and with Phomopsis obscurans [8] was above 80% each time. The “growth inhibition (GI)” value (with Colletotrichum acutatum; in the assay on Fusarium oxysporum; with Colletotrichum fragariae; in assay [11]; in the assay with Diaporthe ampelina; in the assay with Phomopsis obscurans [12]) was “Active” in each case.

`COc1c2ccoc2nc2c(OC)c(OCC3OC3(C)C)ccc12` (centres undefined) [ANHYDROEVOXINE]: the inhibition at 50 µM in the assay with Phomopsis obscurans [4] and with Phomopsis obscurans [8] was above 80% in each case. In addition, the “growth inhibition (GI)” value (in the assay with Colletotrichum acutatum; with Fusarium oxysporum; with Colletotrichum fragariae; in assay [11]; in the assay on Diaporthe ampelina; with Phomopsis obscurans [12]) was “Active” each time.

One may read the IC50 as the concentration that inhibits the measured activity by half. Turning to `COc1ccc2[nH]c(=O)c3c(c2c1)OC(C)(C)C=C3` [HAPLAMINE], the Activity in [1] was 10 µM; in the assay on Planktothrix agardhii [2], above 100 µM; in [3] it was 100 µM; with Planktothrix perornata [5], 10 µM; with Pseudanabaena sp. [6], 1 µM; in the assay with Planktothrix agardhii [7] it was above 100 µM. Besides, the Activity amounted to 100 µM with Pseudanabaena sp. [9] and 1 µM in the assay with Planktothrix perornata [10]. Moreover, the inhibition at 50 µM in the assay on Phomopsis obscurans [4] and in the assay with Phomopsis obscurans [8] was above 80% each time. For the same compound, the “growth inhibition (GI)” value (with Colletotrichum acutatum; with Fusarium oxysporum; with Botrytis cinerea; with Colletotrichum fragariae; in assay [11]; in the assay on Diaporthe ampelina) was “Active” throughout. In addition, the “growth inhibition (GI)” value in the assay with Phomopsis obscurans [12] was “Active”. Further, the figures for the IC50 (in assay [13]; in the assay with Planktothrix perornata [14]; in the assay on Pseudanabaena sp. [15]) were 15.9 µM, 1.8 µM and 2 µM, respectively.

`CC1(C)C=Cc2c(O)nc3ccccc3c2O1` [FLINDERSINE]: the Activity in [1] was 10 µM; in the assay on Planktothrix agardhii [2], above 100 µM; in assay [3], 100 µM; in the assay with Planktothrix perornata [5] it was 100 µM; with Pseudanabaena sp. [6], above 100 µM; with Planktothrix agardhii [7], above 100 µM. Moreover, the figures for the Activity in the assay on Pseudanabaena sp. [9] and in the assay with Planktothrix perornata [10] were above 100 µM and 10 µM, respectively. For the same compound, the inhibition at 50 µM in the assay with Phomopsis obscurans [4] and in the assay with Phomopsis obscurans [8] was above 80% each time. Moreover, the “growth inhibition (GI)” value (in the assay on Colletotrichum acutatum; in the assay on Fusarium oxysporum; in the assay on Colletotrichum fragariae; in assay [11]; with Diaporthe ampelina; in the assay on Phomopsis obscurans [12]) was “Active” each time. In addition, the IC50 in assay [13] stood at 17.8 µM; with Planktothrix perornata [14] it was 15.9 µM. For the same compound, the entries for the “inhibition (INH)” value in assay [16] and in assay [17] were below 40% and above 65%, respectively.
